This is an account of results in ChEMBL document CHEMBL3352013, “The design and synthesis of potent and selective inhibitors of Trypanosoma brucei glycogen synthase kinase 3 for the treatment of human african trypanosomiasis” (J Med Chem, 2014).

The structures appear in SMILES notation.

In one assay the target is Glycogen synthase kinase-3 (Homo sapiens, UniProt P49840+P49841). The assay can be described thus: Inhibition of human GSK3 using biotinylated GSP2 substrate by flashplate assay. In kind it is protein assay.
Conditions: not given
Usually IC50 stands for the concentration at which inhibition is half-maximal. Higher therefore signals weaker potency in that assay. Compound `CO[C@H]1CC[C@H](NC(=O)c2n[nH]cc2NC(=O)C2CCOCC2)CC1` gave an IC50 of 8 nM.
The same measure, in the same setting: to `COc1cccc(OC)c1C(=O)Nc1c[nH]nc1C(=O)NCCCN(C)C` belongs 470 nM.
Same read-out and setting: to `COc1cccc(OC)c1C(=O)Nc1c[nH]nc1C(=O)NCCN1CCOCC1` belongs 630 nM.
Same read-out and setting: to `COc1cccc(OC)c1C(=O)Nc1c[nH]nc1C(=O)NN1CCOCC1` belongs 450 nM.
Regarding `CO[C@H]1CC[C@H](NC(=O)c2n[nH]cc2NC(=O)C2CCC(F)(F)CC2)CC1`, the 50% inhibitory concentration (IC50) stood at 8 nM.
Same read-out and setting: to `CO[C@H]1CC[C@H](NC(=O)c2n[nH]cc2NC(=O)c2c(C)nc3ccccn23)CC1` belongs 42 nM; to `COc1cccc(OC)c1C(=O)Nc1c[nH]nc1C(=O)NC1CCN(Cc2ccccc2)C1` (configuration not stated), 80 nM; to `COc1cccc(OC)c1C(=O)Nc1c[nH]nc1C(=O)NC1CCN(C(=O)OC(C)(C)C)CC1`, 140 nM.
In the case of `COC(=O)c1n[nH]cc1NC(=O)c1c(OC)cccc1OC`, the IC50 came to 4500 nM.
The same measure, in the same setting: to `CCc1ccccc1C(=O)Nc1c[nH]nc1C(=O)N[C@H]1CC[C@H](OC)CC1` belongs 20 nM.
On the same count and under the same terms, to `COc1cccc(OC)c1C(=O)Nc1c[nH]nc1C(=O)NC1CCCCCC1` belongs 20 nM.

Test system in the next assay: not listed separately
Put plainly: Inhibition of Trypanosoma brucei GSK3 using biotinylated GSP2 substrate by flashplate assay.
Conditions: not given
Put shortly: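 Radiometric Flashplate assay: 2.5 nM TbGSK3 short, 1 μM biotinylated GSP2, 1 μM ATP plus [γ-33P]-ATP. 10-point titration 30 μM to 0.3 nM final, 1% DMSO. IC50 averaged over two or more experiments; standard GW8510 used for reproducibility (MSR).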
With `CO[C@H]1CC[C@H](NC(=O)c2n[nH]cc2NC(=O)C2CCOCC2)CC1`, half-maximal inhibition (IC50) required 690 nM. In other words, the sub-micromolar range.
The same measure, in the same setting: to `COc1cccc(OC)c1C(=O)Nc1c[nH]nc1C(=O)NCCCN(C)C` belongs 330 nM; to `COc1cccc(OC)c1C(=O)Nc1c[nH]nc1C(=O)NCCN1CCOCC1`, 54 nM; to `COc1cccc(OC)c1C(=O)Nc1c[nH]nc1C(=O)NN1CCOCC1`, 81 nM.
In the case of `CO[C@H]1CC[C@H](NC(=O)c2n[nH]cc2NC(=O)C2CCC(F)(F)CC2)CC1`, the IC50 is 500 nM.
The compound `CO[C@H]1CC[C@H](NC(=O)c2n[nH]cc2NC(=O)c2c(C)nc3ccccn23)CC1` had a concentration for half-maximal inhibition (IC50) of 100 nM.
The same measure, in the same setting: to `COc1cccc(OC)c1C(=O)Nc1c[nH]nc1C(=O)NC1CCN(Cc2ccccc2)C1` (configuration not stated) belongs 8 nM; to `COc1cccc(OC)c1C(=O)Nc1c[nH]nc1C(=O)NC1CCN(C(=O)OC(C)(C)C)CC1`, 6 nM; to `COC(=O)c1n[nH]cc1NC(=O)c1c(OC)cccc1OC`, 520 nM.
`CCc1ccccc1C(=O)Nc1c[nH]nc1C(=O)N[C@H]1CC[C@H](OC)CC1`: the midpoint of inhibition, the IC50, lay at 53 nM.
The same measure, in the same setting: to `COc1cccc(OC)c1C(=O)Nc1c[nH]nc1C(=O)NC1CCCCCC1` belongs 1 nM.

Test system in another assay: not listed separately
The assay can be described thus: Selectivity ratio, ratio of IC50 for human GSK3 to IC50 Trypanosoma brucei GSK3.
Conditions: not given
As for `CO[C@H]1CC[C@H](NC(=O)c2n[nH]cc2NC(=O)C2CCOCC2)CC1`, the Ratio IC50 is 0.0012.
For the compound `COc1cccc(OC)c1C(=O)Nc1c[nH]nc1C(=O)NCCCN(C)C`, the Ratio IC50 came out at 1.4.
Still for that read-out and setting: to `COc1cccc(OC)c1C(=O)Nc1c[nH]nc1C(=O)NCCN1CCOCC1` belongs 12; to `COc1cccc(OC)c1C(=O)Nc1c[nH]nc1C(=O)NN1CCOCC1`, 5.6.
Same read-out and setting: to `CO[C@H]1CC[C@H](NC(=O)c2n[nH]cc2NC(=O)C2CCC(F)(F)CC2)CC1` belongs 0.16; to `CO[C@H]1CC[C@H](NC(=O)c2n[nH]cc2NC(=O)c2c(C)nc3ccccn23)CC1`, 0.42; to `COc1cccc(OC)c1C(=O)Nc1c[nH]nc1C(=O)NC1CCN(Cc2ccccc2)C1` (configuration not stated), 10.
On the same count and under the same terms, to `COc1cccc(OC)c1C(=O)Nc1c[nH]nc1C(=O)NC1CCN(C(=O)OC(C)(C)C)CC1` belongs 23.
Turning to `COC(=O)c1n[nH]cc1NC(=O)c1c(OC)cccc1OC`, the Ratio IC50 turned out to be 8.7.
The same measure, in the same setting: to `CCc1ccccc1C(=O)Nc1c[nH]nc1C(=O)N[C@H]1CC[C@H](OC)CC1` belongs 0.38.
Still for that read-out and setting: to `COc1cccc(OC)c1C(=O)Nc1c[nH]nc1C(=O)NC1CCCCCC1` belongs 20.

The target of another assay is CDK2/Cyclin A2 (Homo sapiens, UniProt P24941). Put plainly: Inhibition of human CDK2/cyclin A using Biotin-C6-PKTPKKAKKL substrate. In kind it is protein-complex assay.
Conditions: not given
Regarding `CO[C@H]1CC[C@H](NC(=O)c2n[nH]cc2NC(=O)C2CCOCC2)CC1`, the midpoint of inhibition, the IC50, lay at 380 nM.
The same measure, in the same setting: to `COc1cccc(OC)c1C(=O)Nc1c[nH]nc1C(=O)NCCCN(C)C` belongs more than 10000 nM; to `COc1cccc(OC)c1C(=O)Nc1c[nH]nc1C(=O)NCCN1CCOCC1`, more than 10000 nM; to `COc1cccc(OC)c1C(=O)Nc1c[nH]nc1C(=O)NN1CCOCC1`, more than 10000 nM.
Still for that read-out and setting: to `CO[C@H]1CC[C@H](NC(=O)c2n[nH]cc2NC(=O)C2CCC(F)(F)CC2)CC1` belongs 1000 nM; to `CO[C@H]1CC[C@H](NC(=O)c2n[nH]cc2NC(=O)c2c(C)nc3ccccn23)CC1`, 2200 nM; to `COc1cccc(OC)c1C(=O)Nc1c[nH]nc1C(=O)NC1CCN(Cc2ccccc2)C1` (configuration not stated), more than 10000 nM.
Same read-out and setting: to `COc1cccc(OC)c1C(=O)Nc1c[nH]nc1C(=O)NC1CCN(C(=O)OC(C)(C)C)CC1` belongs 4700 nM; to `COC(=O)c1n[nH]cc1NC(=O)c1c(OC)cccc1OC`, more than 10000 nM; to `CCc1ccccc1C(=O)Nc1c[nH]nc1C(=O)N[C@H]1CC[C@H](OC)CC1`, 70 nM.
`COc1cccc(OC)c1C(=O)Nc1c[nH]nc1C(=O)NC1CCCCCC1` registered a concentration for half-maximal inhibition (IC50) of 2000 nM.

Test system in a further assay: not listed separately
Put plainly: Selectivity ratio, ratio of IC50 for human CDK2/cyclin A to IC50 for Trypanosoma brucei GSK3.
Conditions: not given
Turning to `CO[C@H]1CC[C@H](NC(=O)c2n[nH]cc2NC(=O)C2CCOCC2)CC1`, the Ratio IC50 turned out to be 0.55.
For `COc1cccc(OC)c1C(=O)Nc1c[nH]nc1C(=O)NCCCN(C)C`, the Ratio IC50 was more than 30.
On the same count and under the same terms, to `COc1cccc(OC)c1C(=O)Nc1c[nH]nc1C(=O)NCCN1CCOCC1` belongs more than 190; to `COc1cccc(OC)c1C(=O)Nc1c[nH]nc1C(=O)NN1CCOCC1`, more than 120; to `CO[C@H]1CC[C@H](NC(=O)c2n[nH]cc2NC(=O)C2CCC(F)(F)CC2)CC1`, 2.
`CO[C@H]1CC[C@H](NC(=O)c2n[nH]cc2NC(=O)c2c(C)nc3ccccn23)CC1`: the Ratio IC50 stood at 22.
On the same count and under the same terms, to `COc1cccc(OC)c1C(=O)Nc1c[nH]nc1C(=O)NC1CCN(Cc2ccccc2)C1` (configuration not stated) belongs more than 1300; to `COc1cccc(OC)c1C(=O)Nc1c[nH]nc1C(=O)NC1CCN(C(=O)OC(C)(C)C)CC1`, 780; to `COC(=O)c1n[nH]cc1NC(=O)c1c(OC)cccc1OC`, more than 19.
Still for that read-out and setting: to `CCc1ccccc1C(=O)Nc1c[nH]nc1C(=O)N[C@H]1CC[C@H](OC)CC1` belongs 1.3.
As for `COc1cccc(OC)c1C(=O)Nc1c[nH]nc1C(=O)NC1CCCCCC1`, the Ratio IC50 was 2000.

The next assay relates to Trypanosoma brucei brucei. The assay can be described thus: Trypanocidal activity against bloodstream stage of Trypanosoma brucei brucei assessed as inhibition of proliferation after 72 hrs.
Conditions: not given
The class given is functional, organism-based. Put shortly: (§1)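 Resazurin viability assay: 2 × 10³ cells/well (MRC5 in MEM + 10% FBS; bloodstream-form T. b. brucei in appropriate medium), compounds 50 μM to 0.5 nM, 37 °C, 5% CO₂ for 69 h, then resazurin 50 μM final for further 4 h; fluorescence read. Concentration giving 50% growth inhibition over 72 h; average of two or more experiments.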
As usually defined, the EC50 is the midpoint of the concentration-response curve. Regarding `CO[C@H]1CC[C@H](NC(=O)c2n[nH]cc2NC(=O)C2CCOCC2)CC1`, the EC50 was determined as 32000 nM.
On the same count and under the same terms, to `COc1cccc(OC)c1C(=O)Nc1c[nH]nc1C(=O)NCCCN(C)C` belongs more than 50000 nM; to `COc1cccc(OC)c1C(=O)Nc1c[nH]nc1C(=O)NCCN1CCOCC1`, more than 50000 nM.
On the same count and under the same terms, to `COc1cccc(OC)c1C(=O)Nc1c[nH]nc1C(=O)NN1CCOCC1` belongs 50000 nM; to `CO[C@H]1CC[C@H](NC(=O)c2n[nH]cc2NC(=O)C2CCC(F)(F)CC2)CC1`, 16000 nM.
Turning to `CO[C@H]1CC[C@H](NC(=O)c2n[nH]cc2NC(=O)c2c(C)nc3ccccn23)CC1`, the EC50 was determined as 2900 nM.
`COc1cccc(OC)c1C(=O)Nc1c[nH]nc1C(=O)NC1CCN(Cc2ccccc2)C1` (configuration not stated): the EC50 turned out to be 8900 nM.
Still for that read-out and setting: to `COc1cccc(OC)c1C(=O)Nc1c[nH]nc1C(=O)NC1CCN(C(=O)OC(C)(C)C)CC1` belongs 12000 nM.
Same read-out and setting: to `COC(=O)c1n[nH]cc1NC(=O)c1c(OC)cccc1OC` belongs more than 50000 nM; to `CCc1ccccc1C(=O)Nc1c[nH]nc1C(=O)N[C@H]1CC[C@H](OC)CC1`, 2800 nM; to `COc1cccc(OC)c1C(=O)Nc1c[nH]nc1C(=O)NC1CCCCCC1`, 4500 nM.

In a further assay the test system is MRC5. The assay can be described thus: Cytotoxicity against human MRC5 cells assessed as growth inhibition after 72 hrs. In kind it is cell-based. The following applies: MRC5, 72 h. Put shortly: as §1
Consider `CO[C@H]1CC[C@H](NC(=O)c2n[nH]cc2NC(=O)C2CCOCC2)CC1`, for which the half-maximal effective concentration (EC50) was more than 50000 nM.
In the case of `COc1cccc(OC)c1C(=O)Nc1c[nH]nc1C(=O)NCCCN(C)C`, the half-maximal effective concentration (EC50) is more than 50000 nM.
On the same count and under the same terms, to `COc1cccc(OC)c1C(=O)Nc1c[nH]nc1C(=O)NCCN1CCOCC1` belongs more than 50000 nM; to `COc1cccc(OC)c1C(=O)Nc1c[nH]nc1C(=O)NN1CCOCC1`, more than 50000 nM.
On the same count and under the same terms, to `CO[C@H]1CC[C@H](NC(=O)c2n[nH]cc2NC(=O)C2CCC(F)(F)CC2)CC1` belongs more than 50000 nM; to `CO[C@H]1CC[C@H](NC(=O)c2n[nH]cc2NC(=O)c2c(C)nc3ccccn23)CC1`, 34000 nM; to `COc1cccc(OC)c1C(=O)Nc1c[nH]nc1C(=O)NC1CCN(Cc2ccccc2)C1` (configuration not stated), 38000 nM.
On the same count and under the same terms, to `COc1cccc(OC)c1C(=O)Nc1c[nH]nc1C(=O)NC1CCN(C(=O)OC(C)(C)C)CC1` belongs more than 50000 nM.
Turning to `COC(=O)c1n[nH]cc1NC(=O)c1c(OC)cccc1OC`, the EC50 is more than 50000 nM.
Still for that read-out and setting: to `CCc1ccccc1C(=O)Nc1c[nH]nc1C(=O)N[C@H]1CC[C@H](OC)CC1` belongs 3400 nM; to `COc1cccc(OC)c1C(=O)Nc1c[nH]nc1C(=O)NC1CCCCCC1`, 42000 nM.
